Measured values: ChEMBL document CHEMBL1155985, “Water-soluble phosphate prodrugs of pleuromutilin analogues with potent in vivo antibacterial activity against Gram-positive pathogens” (Bioorg Med Chem Lett, 2009)
≈ marks a conversion by molar mass, not a printed value.

Experiments:
[1] = Aqueous solubility of the compound; format: physicochemical
[2] = Stability in buffer at pH 7.4 assessed as remaining compound at 10 mg/ml after 14 days; format: physicochemical; conditions: read-out: Activity
Summary of the method: (§1)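 Compounds at 10 mg/mL in pH 7.4 buffer were kept at room temperature. Percent parent remaining was measured by UV/HPLC at 8 h and at 14 days.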

[3] = Stability in buffer at pH 7.4 assessed as remaining compound at 10 mg/ml after 8 hrs; format: physicochemical; conditions: read-out: Activity; summary of the method: as §1
Staphylococcus aureus [4] = test: Antibacterial activity against methicillin-resistant Staphylococcus aureus 236-29 infected in mouse dosed 1 hr and 4 hr after infection, iv; format: functional; conditions: 236-29, iv
Summary of the method: (§2)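 Lethal systemic S. aureus infection in mice, inoculated intraperitoneally; test agent given iv twice, at 1 h and 4 h post-infection. ED50 taken as the dose giving 50% mouse survival, reported with 95% confidence ranges.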

Staphylococcus aureus [5] = test: Antibacterial activity against methicillin-susceptible Staphylococcus aureus 232-51 infected in mouse dosed 1 hr and 4 hr after infection, iv; format: functional; conditions: 232-51, iv; summary of the method: as §2
Streptococcus pneumoniae = test: Antibacterial activity against Streptococcus pneumoniae by agar dilution method; format: functional
Summary of the method: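 MIC was measured by agar dilution following NCCLS guidelines, with retapamulin and linezolid as positive controls.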

[6] = system: Staphylococcus epidermidis; test: Antibacterial activity against methicillin-susceptible Staphylococcus epidermidis by agar dilution method; format: functional
Summary of the method: (§3)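 MICs by agar dilution following NCCLS guidance against resistant and susceptible Gram-positive strains; retapamulin and linezolid run as positive controls.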

Staphylococcus aureus [7] = test: Antibacterial activity against methicillin-susceptible Staphylococcus aureus by agar dilution method; format: functional; summary of the method: as §3
[8] = system: Staphylococcus epidermidis; test: Antibacterial activity against methicillin-resistant Staphylococcus epidermidis by agar dilution method; format: functional; summary of the method: as §3
Staphylococcus aureus [9] = test: Antibacterial activity against methicillin-resistant Staphylococcus aureus by agar dilution method; format: functional; summary of the method: as §3
Rattus norvegicus [10] = test: Cmax in Sprague-Dawley rat assessed as parent drug level at 10 mg/kg, iv; format: ADME, organism-based; parameters: dose 10 mg/kg, route intravenous; conditions: in vivo
Summary of the method: (§4)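 Male Sprague-Dawley rats (n = 3) were dosed iv with the phosphate prodrug at 10, 30 or 100 mg/kg. Plasma levels of the parent drug were measured over time. Tmax, Cmax, AUC and elimination half-life were then derived from these levels.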

Rattus norvegicus [11] = test: Cmax in Sprague-Dawley rat assessed as parent drug level at 100 mg/kg, iv; format: ADME, organism-based; parameters: dose 100 mg/kg, route intravenous; conditions: in vivo; summary of the method: as §4
Rattus norvegicus [12] = test: Half life in Sprague-Dawley rat assessed as parent drug level at 30 mg/kg, iv; format: ADME, organism-based; parameters: dose 30 mg/kg, route intravenous; conditions: in vivo; summary of the method: as §4
Rattus norvegicus [13] = test: Tmax in Sprague-Dawley rat assessed as parent drug level at 100 mg/kg, iv; format: ADME, organism-based; parameters: dose 100 mg/kg, route intravenous; conditions: in vivo; summary of the method: as §4
Rattus norvegicus [14] = test: AUC (0 to infinity) in Sprague-Dawley rat assessed as parent drug level at 10 mg/kg, iv; format: ADME, organism-based, Plasma; parameters: dose 10 mg/kg, route intravenous, time infinity; conditions: in vivo; summary of the method: as §4
Rattus norvegicus [15] = test: Tmax in Sprague-Dawley rat assessed as parent drug level at 10 mg/kg, iv; format: ADME, organism-based; parameters: dose 10 mg/kg, route intravenous; conditions: in vivo; summary of the method: as §4
Rattus norvegicus [16] = test: AUC (0 to infinity) in Sprague-Dawley rat assessed as parent drug level at 30 mg/kg, iv; format: ADME, organism-based, Plasma; parameters: time infinity, dose 30 mg/kg, route intravenous; conditions: in vivo; summary of the method: as §4
Rattus norvegicus [17] = test: Tmax in Sprague-Dawley rat assessed as parent drug level at 30 mg/kg, iv; format: ADME, organism-based; parameters: dose 30 mg/kg, route intravenous; conditions: in vivo; summary of the method: as §4
Rattus norvegicus [18] = test: AUC (0 to infinity) in Sprague-Dawley rat assessed as parent drug level at 100 mg/kg, iv; format: ADME, organism-based, Plasma; parameters: dose 100 mg/kg, route intravenous, time infinity; conditions: in vivo; summary of the method: as §4
Rattus norvegicus [19] = test: Cmax in Sprague-Dawley rat assessed as parent drug level at 30 mg/kg, iv; format: ADME, organism-based; parameters: dose 30 mg/kg, route intravenous; conditions: in vivo; summary of the method: as §4
Rattus norvegicus [20] = test: Half life in Sprague-Dawley rat assessed as parent drug level at 10 mg/kg, iv; format: ADME, organism-based; parameters: dose 10 mg/kg, route intravenous; conditions: in vivo; summary of the method: as §4
Rattus norvegicus [21] = test: Half life in Sprague-Dawley rat assessed as parent drug level at 100 mg/kg, iv; format: ADME, organism-based; parameters: dose 100 mg/kg, route intravenous; conditions: in vivo; summary of the method: as §4
[22] = Toxicity against iv dosed ICR mouse; format: organism-based; conditions: in vivo
Summary of the method: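 Acute toxicity after iv administration in SPF-level ICR mice (n = 50); LD50 determined.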

[23] = Staphylococcus aureus, read-out: MIC

| solubility [1] [mg/mL] | remaining at 336 h, 10 mg/ml [2] [%] | remaining at 8 h, 10 mg/ml [3] [%] | SMILES | MIC (Streptococcus pneumoniae) [µg/mL] | MIC [6] [µg/mL] | MIC (Staphylococcus aureus [7]; [23]) [µg/mL] | MIC [8] [µg/mL] | MIC (Staphylococcus aureus [9]) [µg/mL] | also measured |
| --- | --- | --- | --- | --- | --- | --- | --- | --- | --- |
| 57.6 | 99.8 | 100 | C=C[C@]1(C)C[C@@H](OC(=O)NC(=O)c2ccc(OC)cc2)[C@]2(C)[C@H](C)CC[C@]3(CCC(=O)[C@@H]32)[C@@H](C)[C@@H]1OP(=O)([O-])[O-].[Na+].[Na+] | – | – | – | – | – | – |
| 52.3 | 99.5 | 100 | CC[C@]1(C)C[C@@H](OC(=O)NC(=O)c2ccc(O)cc2)[C@]2(C)[C@H](C)CC[C@]3(CCC(=O)[C@@H]32)[C@@H](C)[C@@H]1OP(=O)([O-])[O-].[Na+].[Na+] | – | – | – | – | – | – |
| – | – | – | CN[C@H](CC(C)C)C(=O)N[C@H]1C(=O)N[C@@H](CC(N)=O)C(=O)N[C@H]2C(=O)N[C@H]3C(=O)N[C@H](C(=O)N[C@H](C(=O)O)c4cc(O)cc(O)c4-c4cc3ccc4O)[C@H](O)c3ccc(c(Cl)c3)Oc3cc2cc(c3O[C@@H]2O[C@H](CO)[C@@H](O)[C@H](O)[C@H]2O[C@H]2C[C@](C)(N)[C@H](O)[C@H](C)O2)Oc2ccc(cc2Cl)[C@H]1O [VANCOMYCIN] | – | – | – | – | – | ED50 (Staphylococcus aureus [4]): 15.8 mg/kg; ED50 (Staphylococcus aureus [5]): 13.5 mg/kg |
| – | – | – | C=C[C@]1(C)C[C@@H](OC(=O)NC(=O)c2ccc(O)cc2)[C@]2(C)[C@H](C)CC[C@]3(CCC(=O)[C@@H]32)[C@@H](C)[C@@H]1O | 0.25 (≈ 0.517 µM) | 0.0625 (≈ 0.129 µM) | 0.125 (≈ 0.258 µM) | 0.125 (≈ 0.258 µM) | 0.125 (≈ 0.258 µM) | – |
| – | – | – | CC(=O)NC[C@H]1CN(c2ccc(N3CCOCC3)c(F)c2)C(=O)O1 [LINEZOLID] | – | 0.5 (≈ 1.48 µM) | – | 1 (≈ 2.96 µM) | 1 (≈ 2.96 µM) | MIC (Staphylococcus aureus [7]): 0.5 µg/mL (≈ 1.48 µM) |
| – | – | – | C=C[C@]1(C)C[C@@H](OC(=O)NC(=O)c2ccc(OC)cc2)[C@]2(C)[C@H](C)CC[C@]3(CCC(=O)[C@@H]32)[C@@H](C)[C@@H]1O | 0.125 (≈ 0.251 µM) | 0.0625 (≈ 0.126 µM) | 0.0625 (≈ 0.126 µM) | 0.0625 (≈ 0.126 µM) | 0.0625 (≈ 0.126 µM) | – |
| – | – | – | C=C[C@]1(C)C[C@@H](OC(=O)CS[C@@H]2C[C@H]3CC[C@@H](C2)N3C)[C@]2(C)[C@H](C)CC[C@]3(CCC(=O)[C@H]32)[C@@H](C)[C@@H]1O [RETAPAMULIN] | 0.031 (≈ 0.0599 µM) | 0.031 (≈ 0.0599 µM) | 0.031 (≈ 0.0599 µM) | 0.031 (≈ 0.0599 µM) | 0.031 (≈ 0.0599 µM) | – |

| SMILES | solubility [1] [mg/mL] | remaining at 336 h, 10 mg/ml [2] [%] | remaining at 8 h, 10 mg/ml [3] [%] | MIC (Streptococcus pneumoniae) [µg/mL] | MIC [6] [µg/mL] | MIC (Staphylococcus aureus [7]; [23]) [µg/mL] | MIC [8] [µg/mL] | MIC (Staphylococcus aureus [9]) [µg/mL] | also measured |
| --- | --- | --- | --- | --- | --- | --- | --- | --- | --- |
| CC[C@]1(C)C[C@@H](OC(=O)NC(=O)c2ccc(OP(=O)([O-])[O-])cc2)[C@]2(C)[C@H](C)CC[C@]3(CCC(=O)[C@@H]32)[C@@H](C)[C@@H]1O.[Na+].[Na+] | 96.8 | 99.6 | 100 | – | – | – | – | – | Cmax (Rattus norvegicus [10]): 3390 ng/mL; Cmax (Rattus norvegicus [11]): 67500 ng/mL; ED50 (Staphylococcus aureus [4]): 20.9 mg/kg; t1/2 (Rattus norvegicus [12]): 45 min; Tmax (Rattus norvegicus [13]): 4.98 min; AUC (Rattus norvegicus [14]): 1290 ng·h/mL; Tmax (Rattus norvegicus [15]): 4.98 min; AUC (Rattus norvegicus [16]): 5040 ng·h/mL; Tmax (Rattus norvegicus [17]): 4.98 min; AUC (Rattus norvegicus [18]): 32600 ng·h/mL; Cmax (Rattus norvegicus [19]): 11300 ng/mL; t1/2 (Rattus norvegicus [20]): 30.6 min; t1/2 (Rattus norvegicus [21]): 37.8 min; ED50 (Staphylococcus aureus [5]): 17.4 mg/kg; LD50 [22]: 1010 mg/kg |
